Key:
[1] = target: Chymotrypsinogen A (Bos taurus) (UniProt P00766); assay: Percent activity regained after N2H4 treatment for alpha-chymotrypsin (17 nM); type: functional
[2] = target: Chymotrypsinogen A (Bos taurus) (UniProt P00766); assay: Time for which maximum percent inhibition by the compound was determined against alpha-chymotrypsin (17 nM); type: functional
How it was run: (§1)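 Enzyme incubated with excess lactone added from DMSO stock (final 10% DMSO); aliquots over 2 h diluted into substrate: chymotrypsin Suc-AAPF-pNA 315 µM, pH 7.2, 410 nm; t-PA Spectrozyme t-PA 0.2 mM, Tris-imidazole pH 8.4, 405 nm; HNE MeO-Suc-AAPV-pNA 150 µM, pH 7.4, 410 nm; plasmin Ts-GPK-pNA 157.4 µM, pH 7.8, 404 nm; thrombin Ts-GPR-pNA 75 µM, pH 8.0, 408 nm; trypsin Z-VGR-pNA 155 µM, pH 7.2, 404 nm. Activity given relative to a no-lactone control. Some runs used a 10-min substrate-free delay after dilution. ∞ means no recovery over 2 h.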

[3] = target: Chymotrypsinogen A (Bos taurus) (UniProt P00766); assay: Time for which maximum percent inhibition persists was determined against alpha-chymotrypsin (17 nM); * =no enzyme activity was recovered over 2 h; type: functional; how it was run: as §1
[4] = target: Chymotrypsinogen A (Bos taurus) (UniProt P00766); assay: Acylation rate constant against Chymotrypsinogen
How it was run: (§2)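 Competitive substrate assay: lactone (DMSO, final 10% v/v) and chromogenic substrate combined in buffer, enzyme added, absorbance followed to steady state. Turnover-corrected semilog plot gives kobs; I0 vs I0/kobs replot (eq 6) with separately determined Km yields Ki and ka. Where no burst was seen, Ki was estimated from Km(app) replots using 15-s initial velocities. Buffers and substrates as in incubation assay.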

[5] = target: Chymotrypsinogen A (Bos taurus) (UniProt P00766); assay: Substrate binding constant against Chymotrypsinogen; how it was run: as §2
[6] = target: Chymotrypsinogen A (Bos taurus) (UniProt P00766); assay: Second order rate constant against Chymotrypsinogen; how it was run: as §2
[7] = target: T1, Neutrophil elastase (Homo sapiens) (UniProt P08246); assay: Maximum percent inhibition persists was determined against human neutrophil elastase HNE 66 nM; how it was run: as §1
T1 sequence (whole entry): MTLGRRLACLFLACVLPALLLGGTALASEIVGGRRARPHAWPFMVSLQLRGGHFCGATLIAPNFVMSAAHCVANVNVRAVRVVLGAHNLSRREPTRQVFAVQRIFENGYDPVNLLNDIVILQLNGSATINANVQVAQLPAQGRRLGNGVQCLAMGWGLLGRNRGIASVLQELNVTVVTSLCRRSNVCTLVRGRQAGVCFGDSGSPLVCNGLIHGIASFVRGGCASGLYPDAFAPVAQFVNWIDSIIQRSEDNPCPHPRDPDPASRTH

[8] = target: T1, Neutrophil elastase (Homo sapiens); assay: Time for which maximum percent inhibition persists was determined against human neutrophil elastase HNE(66 nM); type: functional; how it was run: as §1
[9] = target: T1, Neutrophil elastase (Homo sapiens); assay: Time for which maximum percent inhibition by the compound was determined against human neutrophil elastase HNE(66 nM); type: functional; how it was run: as §1
[10] = target: Plasminogen (Homo sapiens) (UniProt P00747); assay: Time to reach maximum percent inhibition by the compound was determined against plasmin(625 nM); type: functional
How it was run: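 Plasmin plus excess lactone (10% final DMSO) was sampled over 2 h into Ts-Gly-Pro-Lys-pNA (157.4 μM) in 0.05 M phosphate, pH 7.8. The slope at 404 nm, relative to an enzyme-only control, gave residual activity. Minutes needed to reach maximal inhibition were reported.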

[11] = target: Plasminogen (Homo sapiens) (UniProt P00747); assay: Percent activity regained after N2H4 treatment for plasmin(625 nM); type: functional
[12] = target: Plasminogen (Homo sapiens) (UniProt P00747); assay: Substrate binding constant against plasmin; how it was run: as §2
[13] = target: Plasminogen (Homo sapiens) (UniProt P00747); assay: Second order rate constant against plasmin; how it was run: as §2
[14] = target: Plasminogen (Homo sapiens) (UniProt P00747); assay: Time for which maximum percent inhibition persists was determined against plasmin(625 nM); * =no enzyme activity was recovered over 2 h; type: functional; how it was run: as §1
[15] = target: Plasminogen (Homo sapiens) (UniProt P00747); assay: Maximum percent inhibition by the compound was determined against plasmin(625 nM); how it was run: as §1
[16] = target: Plasminogen (Homo sapiens) (UniProt P00747); assay: Acylation rate constant against plasmin; how it was run: as §2
[17] = target: Tissue-type plasminogen activator (Homo sapiens) (UniProt P00750); assay: Percent activity regained after N2H4 treatment for Tissue plasminogen activator 19.4 nM); type: functional
[18] = target: Tissue-type plasminogen activator (Homo sapiens) (UniProt P00750); assay: Maximum percent inhibition by the compound was determined against Tissue plasminogen activator (19.4 nM); how it was run: as §1
[19] = target: Tissue-type plasminogen activator (Homo sapiens) (UniProt P00750); assay: Substrate binding constant against Tissue plasminogen activator; how it was run: as §2
[20] = target: Tissue-type plasminogen activator (Homo sapiens) (UniProt P00750); assay: Time for which maximum percent inhibition persists was determined against Tissue plasminogen activator (19.4 nM); * =no enzyme activity was recovered over 2 h; type: functional; how it was run: as §1
[21] = target: Tissue-type plasminogen activator (Homo sapiens) (UniProt P00750); assay: Time to reach maximum percent inhibition by the compound was determined against Tissue plasminogen activator (19.4 nM); type: functional
How it was run: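 Tissue plasminogen activator was exposed to excess lactone (10% final DMSO). Over 2 h, aliquots were diluted into Spectrozyme t-PA (0.2 mM) in Tris-imidazole, I 0.3, pH 8.4. Hydrolysis at 405 nm gave residual activity relative to an enzyme-only control. The time (min) to reach maximal percent inhibition was recorded.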

[22] = target: Prothrombin (Homo sapiens) (UniProt P00734); assay: Substrate binding constant against thrombin; how it was run: as §2
[23] = target: Prothrombin (Homo sapiens) (UniProt P00734); assay: Second order rate constant against thrombin; how it was run: as §2
[24] = target: Prothrombin (Homo sapiens) (UniProt P00734); assay: Time to reach maximum percent inhibition by the compound was determined against thrombin (1.93 nM); type: functional
How it was run: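 Thrombin was incubated with excess lactone (DMSO, 10% final). Aliquots over 2 h were diluted into Ts-Gly-Pro-Arg-pNA (75 μM) in 0.05 M phosphate, 0.01 M EDTA, 10 g/L PEG 8000, 10 mg/L aprotinin, pH 8.0, and read at 408 nm against a no-lactone control. Time to maximal inhibition was recorded.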

[25] = target: T2, Serine protease 1 (Bos taurus) (UniProt P00760); assay: Time to reach maximum percent inhibition by the compound was determined against trypsin (14.6 nM); type: functional
T2 sequence (whole entry): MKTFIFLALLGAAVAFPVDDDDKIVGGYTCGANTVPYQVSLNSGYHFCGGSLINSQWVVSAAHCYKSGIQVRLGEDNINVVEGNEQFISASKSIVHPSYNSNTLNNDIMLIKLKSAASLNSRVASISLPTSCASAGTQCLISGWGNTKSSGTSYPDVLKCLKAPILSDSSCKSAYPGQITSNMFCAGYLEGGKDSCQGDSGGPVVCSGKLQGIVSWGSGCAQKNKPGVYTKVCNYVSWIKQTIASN
How it was run: (§3)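 Trypsin was incubated with excess lactone added from DMSO stock (10% final DMSO). Aliquots taken over 2 h were diluted into Z-Val-Gly-Arg-pNA (155 μM) in 0.2 M phosphate, pH 7.2, and read at 404 nm. Activity came from the absorbance slope versus a no-lactone control. Reported are minutes to maximal inhibition and minutes it persisted; ∞ means no recovery within 2 h.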

[26] = target: T2, Serine protease 1 (Bos taurus); assay: Time for which maximum percent inhibition persists was determined against trypsin (14.6 nM); type: functional; how it was run: as §3
[27] = target: Prothrombin (Homo sapiens) (UniProt P00734); assay: Maximum percent inhibition by the compound was determined against thrombin (1.93 nM); how it was run: as §1
[28] = target: Prothrombin (Homo sapiens) (UniProt P00734); assay: Acylation rate constant against thrombin; how it was run: as §2
[29] = target: Prothrombin (Homo sapiens) (UniProt P00734); assay: Percent activity regained after N2H4 treatment for thrombin (1.93 nM); type: functional
[30] = target: T2, Serine protease 1 (Bos taurus); assay: Maximum percent inhibition by the compound was determined against trypsin (14.6 nM); how it was run: as §1
[31] = Ratio of initial inhibitor concentration to initial Chymotrypsinogen concentration
How it was run: (§4)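 Ratio I0/E0 of lactone to enzyme in the 2-h incubation assay; lactone added from DMSO stock to buffered enzyme (final 10% DMSO).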

[32] = Ratio of initial inhibitor concentration to initial HNE concentration; how it was run: as §4
[33] = Ratio of initial inhibitor concentration to initial Plasmin concentration; how it was run: as §4
[34] = Ratio of initial inhibitor concentration to initial t-PA concentration; how it was run: as §4
[35] = Ratio of initial inhibitor concentration to initial thrombin concentration; how it was run: as §4
[36] = Ratio of initial inhibitor concentration to initial trypsin concentration; how it was run: as §4
[37] = Ratio of initial inhibitor concentration to initial urokinase concentration; how it was run: as §4
[38] = target: Chymotrypsinogen A (Bos taurus) (UniProt P00766); assay: Maximum percent inhibition persists was determined against Chymotrypsinogen (17 nM); how it was run: as §1
[39] = target: T3, Urokinase-type plasminogen activator (Homo sapiens, UniProt P00749); assay: Percent activity regained after N2H4 treatment for Urokinase-type plasminogen activator (300 nM); type: functional
[40] = target: Prothrombin (Homo sapiens) (UniProt P00734); assay: Time for which maximum percent inhibition persists was determined against thrombin (1.93 nM); * =no enzyme activity was recovered over 2 h; type: functional; how it was run: as §1
[41] = target: T3, Urokinase-type plasminogen activator
[42] = target: T3, Urokinase-type plasminogen activator; remark: listed apart in the source
[43] = target: T3, Urokinase-type plasminogen activator; assay: Acylation rate constant against urokinase

Plasminogen (Homo sapiens), sequence (P00747 97-580 limits assumed): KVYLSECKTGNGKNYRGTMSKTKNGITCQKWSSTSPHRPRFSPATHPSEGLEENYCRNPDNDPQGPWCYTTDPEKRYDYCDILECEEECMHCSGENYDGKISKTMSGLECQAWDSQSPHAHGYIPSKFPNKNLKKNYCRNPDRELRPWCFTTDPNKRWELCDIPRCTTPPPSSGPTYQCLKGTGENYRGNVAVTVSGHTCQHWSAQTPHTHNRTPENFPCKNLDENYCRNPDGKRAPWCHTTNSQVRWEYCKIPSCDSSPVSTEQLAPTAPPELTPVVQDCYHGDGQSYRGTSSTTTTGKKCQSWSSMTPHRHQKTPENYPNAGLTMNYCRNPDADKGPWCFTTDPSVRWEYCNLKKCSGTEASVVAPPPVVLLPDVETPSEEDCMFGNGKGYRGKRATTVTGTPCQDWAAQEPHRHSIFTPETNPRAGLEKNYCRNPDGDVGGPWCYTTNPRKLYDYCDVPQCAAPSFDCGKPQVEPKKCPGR
Plasminogen (Homo sapiens), sequence (P00747 581-810 limits assumed): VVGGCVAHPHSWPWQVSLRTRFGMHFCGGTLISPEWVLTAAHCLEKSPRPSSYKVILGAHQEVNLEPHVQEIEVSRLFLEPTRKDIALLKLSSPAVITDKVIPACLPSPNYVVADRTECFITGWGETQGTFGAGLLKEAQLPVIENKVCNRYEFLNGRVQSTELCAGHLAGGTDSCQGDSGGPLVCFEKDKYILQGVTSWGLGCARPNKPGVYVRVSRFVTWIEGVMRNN
Tissue-type plasminogen activator (Homo sapiens), sequence (P00750 36-562 limits assumed): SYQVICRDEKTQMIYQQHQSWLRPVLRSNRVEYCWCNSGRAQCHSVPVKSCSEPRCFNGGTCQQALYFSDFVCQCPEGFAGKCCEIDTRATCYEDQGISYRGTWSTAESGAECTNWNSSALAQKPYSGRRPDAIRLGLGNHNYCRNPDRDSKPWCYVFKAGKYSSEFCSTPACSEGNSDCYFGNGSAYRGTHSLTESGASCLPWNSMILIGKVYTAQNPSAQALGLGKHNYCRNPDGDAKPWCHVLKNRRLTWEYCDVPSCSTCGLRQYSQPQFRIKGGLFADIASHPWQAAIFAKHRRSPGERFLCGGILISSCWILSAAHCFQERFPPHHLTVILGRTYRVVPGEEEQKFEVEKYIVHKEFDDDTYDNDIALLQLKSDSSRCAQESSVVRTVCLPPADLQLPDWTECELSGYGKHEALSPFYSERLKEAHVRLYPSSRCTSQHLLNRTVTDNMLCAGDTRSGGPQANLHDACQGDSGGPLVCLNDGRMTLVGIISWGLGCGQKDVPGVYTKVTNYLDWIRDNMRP

- Activity [1]: 32%
- TIME [2]: 0.25 h
- TIME [3]: No enzyme activity
- Ka [4]: 7.22 min⁻¹
- Ks [5]: 2.4 µM
- Rate [6]: 3 ka/Ks
- inhibition [7]: 38%
- TIME [8]: 1.5 h
- TIME [9]: 0.5 h
- TIME [10]: 0 h
- Activity [11]: 14%
- Ks [12]: 0.03 µM
- Rate [13]: 453 ka/Ks
- TIME [14]: No enzyme activity
- inhibition [15]: 95%
- Ka [16]: 13.6 min⁻¹
- Activity [17]: 0%
- inhibition [18]: 48%
- Ks [19]: 0.67 µM
- TIME [20]: No enzyme activity
- TIME [21]: 0.25 h
- Ks [22]: 0.93 µM
- Rate [23]: 14 ka/Ks
- TIME [24]: 0 h
- TIME [25]: 0 h
- TIME [26]: 0 h
- inhibition [27]: 93%
- Ka [28]: 12.9 min⁻¹
- Activity [29]: 85%
- inhibition [30]: 80%
- Ratio [31]: 118 Io/Eo
- Ratio [32]: 36 Io/Eo
- Ratio [33]: 16 Io/Eo
- Ratio [34]: 100 Io/Eo
- Ratio [35]: 518 Io/Eo
- Ratio [36]: 86 Io/Eo
- Ratio [37]: 50 Io/Eo
- inhibition [38]: 78%
- Activity [39]: 0%
- TIME [40]: No enzyme activity
- Ks [41]: 0.16 µM
- Rate [42]: 117 ka/Ks
- Ka [43]: 18.6 min⁻¹
SMILES: N=C(N)Nc1ccc(C2CC/C(=C\I)OC2=O)cc1 (stereo not drawn)

— ChEMBL document CHEMBL1125346, “Guanidinophenyl-substituted enol lactones as selective, mechanism-based inhibitors of trypsin-like serine proteases” (J Med Chem, 1992)
